Measured values published in ChEMBL document CHEMBL1955865, “Synthesis of novel spirooxindole derivatives by one pot multicomponent reaction and their antimicrobial activity” (2012).
Activity calls are given as the source filed them. The calls are words filed in the database; no cut-off is given here.

Tested on: not listed separately
Assay: Antifungal activity against Malassezia pachydermatis at 1000 ug/disc after 48 hrs by disc diffusion assay
Type: functional
Settings: not given
Method in brief: (§1)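 Fungal disc diffusion with inoculum from SDA spores (filamentous) or SDB culture (yeast). Test cultures were swabbed on agar, and discs at 1000 µg/disc were left 30 min at room temperature, with a solvent negative control. Plates were incubated 48 h at 27 °C. Zone of inhibition was measured in mm, and the experiment was repeated twice.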

SMILES	inhibition zone (IZ)
CN1CC2=C(C(=O)c3ccccc3C2=O)C12C(=O)N(Cc1ccccc1)c1ccccc12 (stereo unspecified)	9 mm
CN1CC2=C(C(=O)c3ccccc3C2=O)C12C(=O)Nc1ccc(Cl)cc12 (stereo unspecified)	10 mm
C=CCN1C(=O)C2(C3=C(CN2C)C(=O)c2ccccc2C3=O)c2ccccc21 (stereo unspecified)	9 mm
O=C1C2=C(C(=O)c3ccccc31)C1(C(=O)N(Cc3ccccc3)c3ccccc31)N1CCCC21 (stereo unspecified)	9 mm
C=CCN1C(=O)C2(C3=C(C(=O)c4ccccc4C3=O)C3CCCN32)c2ccccc21 (stereo unspecified)	inactive
O=C1C2=C(C(=O)c3ccccc31)C1(C(=O)Nc3ccc(Cl)cc31)N1CCCC21 (stereo unspecified)	9 mm

Tested on: Candida albicans
Assay: Antifungal activity against Candida albicans MTCC 227 at 1000 ug/disc after 48 hrs by disc diffusion assay
Type: functional
Settings: not given
Method in brief: as §1

SMILES	inhibition zone (IZ)
C=CCN1C(=O)C2(C3=C(C(=O)c4ccccc4C3=O)C3CCCN32)c2ccccc21 (stereo unspecified)	inactive
O=C1C2=C(C(=O)c3ccccc31)C1(C(=O)Nc3ccc(Cl)cc31)N1CCCC21 (stereo unspecified)	inactive

Same assay, conditions: MTCC 227, 48 h, read-out: IZ

SMILES	zone of inhibition at 1000 µg/disc [mm]
CN1CC2=C(C(=O)c3ccccc3C2=O)C12C(=O)N(Cc1ccccc1)c1ccccc12 (stereo unspecified)	8
CN1CC2=C(C(=O)c3ccccc3C2=O)C12C(=O)Nc1ccc(Cl)cc12 (stereo unspecified)	9
C=CCN1C(=O)C2(C3=C(CN2C)C(=O)c2ccccc2C3=O)c2ccccc21 (stereo unspecified)	9
O=C1C2=C(C(=O)c3ccccc31)C1(C(=O)N(Cc3ccccc3)c3ccccc31)N1CCCC21 (stereo unspecified)	8

Tested on: Botrytis cinerea
Assay: Antifungal activity against Botrytis cinerea at 1000 ug/disc after 48 hrs by disc diffusion assay
Type: functional
Settings: not given
Method in brief: as §1

SMILES	inhibition zone (IZ)
O=C1C2=C(C(=O)c3ccccc31)C1(C(=O)N(Cc3ccccc3)c3ccccc31)N1CCCC21 (stereo unspecified)	inactive
C=CCN1C(=O)C2(C3=C(C(=O)c4ccccc4C3=O)C3CCCN32)c2ccccc21 (stereo unspecified)	inactive
O=C1C2=C(C(=O)c3ccccc31)C1(C(=O)Nc3ccc(Cl)cc31)N1CCCC21 (stereo unspecified)	inactive

Same assay, conditions: read-out: IZ

SMILES	zone of inhibition at 1000 µg/disc [mm]
CN1CC2=C(C(=O)c3ccccc3C2=O)C12C(=O)N(Cc1ccccc1)c1ccccc12 (stereo unspecified)	10
CN1CC2=C(C(=O)c3ccccc3C2=O)C12C(=O)Nc1ccc(Cl)cc12 (stereo unspecified)	8
C=CCN1C(=O)C2(C3=C(CN2C)C(=O)c2ccccc2C3=O)c2ccccc21 (stereo unspecified)	8

Tested on: Staphylococcus aureus
Assay: Antibacterial activity against Staphylococcus aureus MTCC 96 at 1000 ug/disc after 24 hrs by disc diffusion assay
Type: functional
Settings: MTCC 96, 24 h, read-out: IZ
Method in brief: (§2)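 Disc diffusion on Mueller Hinton agar. Cultures (about 10^4 CFU/ml) were swabbed on and dried 10 min. Discs loaded at 1000 µg/disc were left 30 min at room temperature for diffusion, with a solvent negative control. Plates were incubated 24 h at 37 °C. Inhibition zones were measured in mm, and the experiment was done twice.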

SMILES	zone of inhibition at 1000 µg/disc [mm]
CN1CC2=C(C(=O)c3ccccc3C2=O)C12C(=O)N(Cc1ccccc1)c1ccccc12 (stereo unspecified)	9
CN1CC2=C(C(=O)c3ccccc3C2=O)C12C(=O)Nc1ccc(Cl)cc12 (stereo unspecified)	14
C=CCN1C(=O)C2(C3=C(CN2C)C(=O)c2ccccc2C3=O)c2ccccc21 (stereo unspecified)	11
O=C1C2=C(C(=O)c3ccccc31)C1(C(=O)N(Cc3ccccc3)c3ccccc31)N1CCCC21 (stereo unspecified)	10
C=CCN1C(=O)C2(C3=C(C(=O)c4ccccc4C3=O)C3CCCN32)c2ccccc21 (stereo unspecified)	8
O=C1C2=C(C(=O)c3ccccc31)C1(C(=O)Nc3ccc(Cl)cc31)N1CCCC21 (stereo unspecified)	12

Tested on: Staphylococcus aureus
Assay: Antibacterial activity against methicillin-resistant Staphylococcus aureus at 1000 ug/disc after 24 hrs by disc diffusion assay
Type: functional
Settings: not given
Method in brief: (§3)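 Disc diffusion on Mueller Hinton agar. Bacteria were grown 24 h at 37 °C in MHB and diluted to about 10^4 CFU/ml, swabbed onto plates and dried 10 min. Discs were loaded at 1000 μg/disc and held 30 min at room temperature for diffusion. Solvent served as negative control. After 24 h at 37 °C, inhibition zones were read in mm; run twice.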

SMILES	inhibition zone (IZ)
C=CCN1C(=O)C2(C3=C(C(=O)c4ccccc4C3=O)C3CCCN32)c2ccccc21 (stereo unspecified)	inactive

Same assay, conditions: read-out: IZ

SMILES	zone of inhibition at 1000 µg/disc [mm]
CN1CC2=C(C(=O)c3ccccc3C2=O)C12C(=O)N(Cc1ccccc1)c1ccccc12 (stereo unspecified)	8
CN1CC2=C(C(=O)c3ccccc3C2=O)C12C(=O)Nc1ccc(Cl)cc12 (stereo unspecified)	11
C=CCN1C(=O)C2(C3=C(CN2C)C(=O)c2ccccc2C3=O)c2ccccc21 (stereo unspecified)	9
O=C1C2=C(C(=O)c3ccccc31)C1(C(=O)N(Cc3ccccc3)c3ccccc31)N1CCCC21 (stereo unspecified)	8
O=C1C2=C(C(=O)c3ccccc31)C1(C(=O)Nc3ccc(Cl)cc31)N1CCCC21 (stereo unspecified)	9

Tested on: Micrococcus luteus
Assay: Antibacterial activity against Micrococcus luteus at 1000 ug/disc after 24 hrs by disc diffusion assay
Type: functional
Settings: read-out: IZ
Method in brief: as §2

SMILES	zone of inhibition at 1000 µg/disc [mm]
CN1CC2=C(C(=O)c3ccccc3C2=O)C12C(=O)N(Cc1ccccc1)c1ccccc12 (stereo unspecified)	9
CN1CC2=C(C(=O)c3ccccc3C2=O)C12C(=O)Nc1ccc(Cl)cc12 (stereo unspecified)	12
C=CCN1C(=O)C2(C3=C(CN2C)C(=O)c2ccccc2C3=O)c2ccccc21 (stereo unspecified)	10
O=C1C2=C(C(=O)c3ccccc31)C1(C(=O)N(Cc3ccccc3)c3ccccc31)N1CCCC21 (stereo unspecified)	9
C=CCN1C(=O)C2(C3=C(C(=O)c4ccccc4C3=O)C3CCCN32)c2ccccc21 (stereo unspecified)	9
O=C1C2=C(C(=O)c3ccccc31)C1(C(=O)Nc3ccc(Cl)cc31)N1CCCC21 (stereo unspecified)	10

Tested on: Klebsiella aerogenes
Assay: Antibacterial activity against Enterobacter aerogenes MTCC 111 at 1000 ug/disc after 24 hrs by disc diffusion assay
Type: functional
Settings: not given
Method in brief: as §2

SMILES	inhibition zone (IZ)
C=CCN1C(=O)C2(C3=C(C(=O)c4ccccc4C3=O)C3CCCN32)c2ccccc21 (stereo unspecified)	inactive

Same assay, conditions: MTCC 111, 24 h, read-out: IZ

SMILES	zone of inhibition at 1000 µg/disc [mm]
CN1CC2=C(C(=O)c3ccccc3C2=O)C12C(=O)N(Cc1ccccc1)c1ccccc12 (stereo unspecified)	8
CN1CC2=C(C(=O)c3ccccc3C2=O)C12C(=O)Nc1ccc(Cl)cc12 (stereo unspecified)	10
C=CCN1C(=O)C2(C3=C(CN2C)C(=O)c2ccccc2C3=O)c2ccccc21 (stereo unspecified)	9
O=C1C2=C(C(=O)c3ccccc31)C1(C(=O)N(Cc3ccccc3)c3ccccc31)N1CCCC21 (stereo unspecified)	8
O=C1C2=C(C(=O)c3ccccc31)C1(C(=O)Nc3ccc(Cl)cc31)N1CCCC21 (stereo unspecified)	9

Tested on: Proteus vulgaris
Assay: Antibacterial activity against Proteus vulgaris MTCC 1771 at 1000 ug/disc after 24 hrs by disc diffusion assay
Type: functional
Settings: not given
Method in brief: as §2

SMILES	inhibition zone (IZ)
C=CCN1C(=O)C2(C3=C(C(=O)c4ccccc4C3=O)C3CCCN32)c2ccccc21 (stereo unspecified)	inactive

Same assay, conditions: MTCC 1771, 24 h, read-out: IZ

SMILES	zone of inhibition at 1000 µg/disc [mm]
CN1CC2=C(C(=O)c3ccccc3C2=O)C12C(=O)N(Cc1ccccc1)c1ccccc12 (stereo unspecified)	8
CN1CC2=C(C(=O)c3ccccc3C2=O)C12C(=O)Nc1ccc(Cl)cc12 (stereo unspecified)	10
C=CCN1C(=O)C2(C3=C(CN2C)C(=O)c2ccccc2C3=O)c2ccccc21 (stereo unspecified)	8
O=C1C2=C(C(=O)c3ccccc31)C1(C(=O)N(Cc3ccccc3)c3ccccc31)N1CCCC21 (stereo unspecified)	10
O=C1C2=C(C(=O)c3ccccc31)C1(C(=O)Nc3ccc(Cl)cc31)N1CCCC21 (stereo unspecified)	9

Tested on: Klebsiella pneumoniae
Assay: Antibacterial activity against Klebsiella pneumoniae MTCC 109 at 1000 ug/disc after 24 hrs by disc diffusion assay
Type: functional
Settings: not given
Method in brief: as §2

SMILES	inhibition zone (IZ)
C=CCN1C(=O)C2(C3=C(C(=O)c4ccccc4C3=O)C3CCCN32)c2ccccc21 (stereo unspecified)	inactive

Same assay, conditions: MTCC 109, 24 h, read-out: IZ

SMILES	zone of inhibition at 1000 µg/disc [mm]
CN1CC2=C(C(=O)c3ccccc3C2=O)C12C(=O)N(Cc1ccccc1)c1ccccc12 (stereo unspecified)	10
CN1CC2=C(C(=O)c3ccccc3C2=O)C12C(=O)Nc1ccc(Cl)cc12 (stereo unspecified)	13
C=CCN1C(=O)C2(C3=C(CN2C)C(=O)c2ccccc2C3=O)c2ccccc21 (stereo unspecified)	9
O=C1C2=C(C(=O)c3ccccc31)C1(C(=O)N(Cc3ccccc3)c3ccccc31)N1CCCC21 (stereo unspecified)	8
O=C1C2=C(C(=O)c3ccccc31)C1(C(=O)Nc3ccc(Cl)cc31)N1CCCC21 (stereo unspecified)	11

Tested on: Salmonella typhimurium
Assay: Antibacterial activity against Salmonella Typhimurium MTCC 1251 at 1000 ug/disc after 24 hrs by disc diffusion assay
Type: functional, Salmonella enterica subsp. enterica serovar Typhimurium
Settings: Salmonella enterica, MTCC 1251, 24 h; read-out: IZ
Method in brief: as §2

SMILES	zone of inhibition at 1000 µg/disc [mm]
CN1CC2=C(C(=O)c3ccccc3C2=O)C12C(=O)N(Cc1ccccc1)c1ccccc12 (stereo unspecified)	9
CN1CC2=C(C(=O)c3ccccc3C2=O)C12C(=O)Nc1ccc(Cl)cc12 (stereo unspecified)	11
C=CCN1C(=O)C2(C3=C(CN2C)C(=O)c2ccccc2C3=O)c2ccccc21 (stereo unspecified)	11
O=C1C2=C(C(=O)c3ccccc31)C1(C(=O)N(Cc3ccccc3)c3ccccc31)N1CCCC21 (stereo unspecified)	9
C=CCN1C(=O)C2(C3=C(C(=O)c4ccccc4C3=O)C3CCCN32)c2ccccc21 (stereo unspecified)	9
O=C1C2=C(C(=O)c3ccccc31)C1(C(=O)Nc3ccc(Cl)cc31)N1CCCC21 (stereo unspecified)	10

Tested on: Salmonella enterica subsp. enterica serovar Paratyphi B
Assay: Antibacterial activity against Salmonella paratyphi B at 1000 ug/disc after 24 hrs by disc diffusion assay
Type: functional
Settings: not given
Method in brief: as §3

SMILES	inhibition zone (IZ)
C=CCN1C(=O)C2(C3=C(CN2C)C(=O)c2ccccc2C3=O)c2ccccc21 (stereo unspecified)	inactive
O=C1C2=C(C(=O)c3ccccc31)C1(C(=O)N(Cc3ccccc3)c3ccccc31)N1CCCC21 (stereo unspecified)	inactive
C=CCN1C(=O)C2(C3=C(C(=O)c4ccccc4C3=O)C3CCCN32)c2ccccc21 (stereo unspecified)	inactive
O=C1C2=C(C(=O)c3ccccc31)C1(C(=O)Nc3ccc(Cl)cc31)N1CCCC21 (stereo unspecified)	inactive

Same assay, conditions: read-out: IZ

SMILES	zone of inhibition at 1000 µg/disc [mm]
CN1CC2=C(C(=O)c3ccccc3C2=O)C12C(=O)N(Cc1ccccc1)c1ccccc12 (stereo unspecified)	8
CN1CC2=C(C(=O)c3ccccc3C2=O)C12C(=O)Nc1ccc(Cl)cc12 (stereo unspecified)	13
